Measured values reported in ChEMBL document CHEMBL4364314, “Design, synthesis and biological evaluation of 6-deoxy O-spiroketal C-arylglucosides as novel renal sodium-dependent glucose cotransporter 2 (SGLT2) inhibitors for the treatment of type 2 diabetes” (Eur J Med Chem, 2019).

Columns and labels:
[1] = biological target: T1, Sodium/glucose cotransporter 2 (Homo sapiens, UniProt P31639); assay: Inhibition of human full length SGLT2 expressed in NIH3T3 cells measured after 1 hr in presence of [14C]-methyl-alpha -D-glucopyranoside by scintillation counter method; format: cell-based
T1 sequence (P31639 whole entry): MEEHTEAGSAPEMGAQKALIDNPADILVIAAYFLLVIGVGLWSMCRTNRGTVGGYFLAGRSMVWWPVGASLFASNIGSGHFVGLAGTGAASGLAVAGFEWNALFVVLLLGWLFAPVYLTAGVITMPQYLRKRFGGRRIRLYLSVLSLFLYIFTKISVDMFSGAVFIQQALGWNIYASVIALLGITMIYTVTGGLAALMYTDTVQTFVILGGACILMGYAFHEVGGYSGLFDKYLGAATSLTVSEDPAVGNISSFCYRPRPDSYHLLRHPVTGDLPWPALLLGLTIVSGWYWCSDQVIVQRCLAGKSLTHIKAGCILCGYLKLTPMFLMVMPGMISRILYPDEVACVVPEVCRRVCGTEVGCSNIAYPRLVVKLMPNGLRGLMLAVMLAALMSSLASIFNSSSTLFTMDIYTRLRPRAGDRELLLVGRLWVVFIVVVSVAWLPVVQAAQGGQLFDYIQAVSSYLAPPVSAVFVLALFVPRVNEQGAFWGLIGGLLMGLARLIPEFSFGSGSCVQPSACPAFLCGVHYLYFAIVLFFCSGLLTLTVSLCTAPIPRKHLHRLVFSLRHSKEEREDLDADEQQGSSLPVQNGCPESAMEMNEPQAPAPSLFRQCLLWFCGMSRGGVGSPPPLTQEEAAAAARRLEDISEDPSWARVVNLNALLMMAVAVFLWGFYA
Outline: (§1)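 Stable NIH3T3 lines from retroviral transduction of full-length hSGLT1 or hSGLT2 (pBABE-puro, 8 µg/mL polybrene, puromycin 2 µg/mL selection for 2 weeks). Cells plated 2 days ahead, 2 mmol/L sodium butyrate added day 2. Read by scintillation counting. Compound-free buffer served as negative control, sodium-free N-methyl-glucamine buffer as blank.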

Homo sapiens = species: Homo sapiens; assay: Selectivity ratio of IC50 for human full length SGLT1 to IC50 for human full length SGLT2
Outline: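 Ratio of IC50 at hSGLT1 to IC50 at hSGLT2, both from the [14C]methyl-α-D-glucopyranoside uptake assay in stably transfected NIH3T3 cells.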

[2] = biological target: T2, Sodium/glucose cotransporter 1 (Homo sapiens, UniProt P13866); assay: Inhibition of human full length SGLT1 expressed in NIH3T3 cells measured after 1 hr in presence of [14C]-methyl-alpha -D-glucopyranoside by scintillation counter method; format: cell-based; outline: as §1
T2 sequence (P13866 whole entry): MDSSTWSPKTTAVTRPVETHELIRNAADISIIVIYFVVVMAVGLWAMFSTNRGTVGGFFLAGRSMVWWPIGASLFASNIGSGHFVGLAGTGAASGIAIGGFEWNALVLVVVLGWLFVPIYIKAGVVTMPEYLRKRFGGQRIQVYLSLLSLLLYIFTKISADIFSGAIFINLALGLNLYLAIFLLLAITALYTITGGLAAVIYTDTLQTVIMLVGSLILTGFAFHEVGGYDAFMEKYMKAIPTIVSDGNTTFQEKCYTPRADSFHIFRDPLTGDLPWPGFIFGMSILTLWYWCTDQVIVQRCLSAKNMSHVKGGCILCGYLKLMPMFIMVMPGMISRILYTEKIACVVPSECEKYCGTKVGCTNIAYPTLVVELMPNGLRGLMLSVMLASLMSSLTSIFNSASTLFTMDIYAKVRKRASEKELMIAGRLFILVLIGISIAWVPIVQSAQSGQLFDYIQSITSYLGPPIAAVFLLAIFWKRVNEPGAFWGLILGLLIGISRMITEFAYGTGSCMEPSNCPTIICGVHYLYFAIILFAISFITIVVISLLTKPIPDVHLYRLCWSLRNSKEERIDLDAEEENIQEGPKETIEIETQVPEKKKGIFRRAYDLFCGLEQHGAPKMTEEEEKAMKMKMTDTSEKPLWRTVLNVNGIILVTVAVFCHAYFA

[3] = biological target: T3, Sodium/glucose cotransporter 2 (Homo sapiens) (UniProt P31639); assay: Binding affinity to human SGLT2 assessed as dissociation half-life
T3 sequence (whole entry): T1 sequence (P31639 whole entry)

Mus musculus [4] = assay: Effect on urinary volume in C57BL/6J mouse at 1 mg/kg, po administered as single dose measured after 24 hrs (reference value: 1.24 +/- 0.45 mL); format: ADME, organism-based; details: in vivo
Mus musculus [5] = assay: Effect on urine glucose concentration in C57BL/6J mouse at 1 mg/kg, po administered as single dose measured after 24 hrs by glucose oxidase method (reference value: 0.74 +/- 0.14 mmol/L); format: functional
Rattus norvegicus [6] = assay: Effect on urine glucose concentration in Sprague-Dawley rat at 1 mg/kg, po administered as single dose measured after 24 hrs by glucose oxidase method (reference value: 0.28 +/- 0.16 mmol/L); format: functional
Rattus norvegicus [7] = assay: Effect on urinary volume in Sprague-Dawley rat at 1 mg/kg, po administered as single dose measured after 24 hrs (reference value: 24.17 +/- 7.11 mL); format: ADME, organism-based; details: in vivo
Mus musculus [8] = assay: Effect on urine glucose excretion in C57BL/6J mouse at 1 mg/kg, po administered as single dose measured after 24 hrs assessed per 100 grams (reference value: 0.84 +/- 0.40 mg ); format: functional
Rattus norvegicus [9] = assay: Effect on urine glucose excretion in Sprague-Dawley rat 1 mg/kg, po administered as single dose measured after 24 hrs assessed per 100 grams (reference value: 0.51 +/- 0.40 mg); format: functional

Structure (SMILES): C[C@H]1O[C@]2(OCc3ccc(Cc4cc5ccccc5s4)cc32)[C@H](O)[C@@H](O)[C@@H]1O
- IC50 [1]: > 100 nM

Structure (SMILES): CCCc1ccc(Cc2ccc3c(c2)[C@]2(OC3)O[C@H](C)[C@@H](O)[C@H](O)[C@H]2O)cc1
- IC50 [1]: > 100 nM

Structure (SMILES): CCc1ccc(Cc2cc3c(cc2F)CO[C@]32O[C@H](C)[C@@H](O)[C@H](O)[C@H]2O)s1
- IC50 [1]: 26.2 nM
- Ratio IC50 (Homo sapiens): 988

Structure (SMILES): C[C@H]1O[C@]2(OCc3cc(Cl)c(Cc4ccc(-c5ccc(F)cc5)s4)cc32)[C@H](O)[C@@H](O)[C@@H]1O
- IC50 [1]: > 100 nM

Structure (SMILES): C[C@H]1O[C@]2(OCc3cc(Cl)c(Cc4ccc(Cl)s4)cc32)[C@H](O)[C@@H](O)[C@@H]1O
- IC50 [2]: 500 nM
- IC50 [1]: 15.9 nM
- Ratio IC50 (Homo sapiens): 30

Structure (SMILES): C[C@H]1O[C@]2(OCc3ccc(Cc4ccc(-c5ccccc5)s4)cc32)[C@H](O)[C@@H](O)[C@@H]1O
- IC50 [1]: > 100 nM

Structure (SMILES): COCCc1ccc(Cc2cc3c(cc2Cl)CO[C@]32O[C@H](C)[C@@H](O)[C@H](O)[C@H]2O)s1
- IC50 [2]: 4700 nM
- IC50 [1]: 69.4 nM
- Ratio IC50 (Homo sapiens): 68

Structure (SMILES): Cc1ccc(Cc2cc3c(cc2Cl)CO[C@]32O[C@H](C)[C@@H](O)[C@H](O)[C@H]2O)s1
- IC50 [2]: 400 nM
- IC50 [1]: 8.5 nM
- Ratio IC50 (Homo sapiens): 46

Structure (SMILES): OC[C@H]1O[C@@H](c2ccc(Cl)c(Cc3ccc(O[C@H]4CCOC4)cc3)c2)[C@H](O)[C@@H](O)[C@@H]1O
- T1/2 [3]: 1 h

Structure (SMILES): C[C@H]1O[C@]2(OCc3ccc(Cc4ccc(Cl)s4)cc32)[C@H](O)[C@@H](O)[C@@H]1O
- IC50 [1]: > 100 nM

Structure (SMILES): CC(C)c1ccc(Cc2ccc3c(c2)[C@]2(OC3)O[C@H](C)[C@@H](O)[C@H](O)[C@H]2O)cc1
- IC50 [1]: > 100 nM

Structure (SMILES): C[C@H]1O[C@]2(OCc3ccc(Cc4ccc5ccccc5c4)cc32)[C@H](O)[C@@H](O)[C@@H]1O
- IC50 [1]: > 100 nM

Structure (SMILES): CCc1ccc(Cc2cc3c(cc2Cl)CO[C@]32O[C@H](C)[C@@H](O)[C@H](O)[C@H]2O)cc1
- IC50 [2]: 400 nM
- Ratio IC50 (Homo sapiens): 13

Structure (SMILES): C[C@H]1O[C@]2(OCc3cc(Cl)c(Cc4ccc(CO)s4)cc32)[C@H](O)[C@@H](O)[C@@H]1O
- IC50 [2]: 2200 nM
- IC50 [1]: 47.2 nM
- Ratio IC50 (Homo sapiens): 47

Structure (SMILES): CCCc1ccc(Cc2ccc3c(c2)[C@]2(OC3)O[C@H](C)[C@@H](O)[C@H](O)[C@H]2O)s1
- IC50 [1]: > 100 nM

Structure (SMILES): COC(=O)Cc1ccc(Cc2cc3c(cc2Cl)CO[C@]32O[C@H](C)[C@@H](O)[C@H](O)[C@H]2O)s1
- IC50 [2]: 6400 nM
- IC50 [1]: 42.4 nM
- Ratio IC50 (Homo sapiens): 151

Structure (SMILES): C[C@H]1O[C@]2(OCc3ccc(Cc4ccc(-c5ccccn5)s4)cc32)[C@H](O)[C@@H](O)[C@@H]1O
- IC50 [1]: > 100 nM

Structure (SMILES): C[C@H]1O[C@]2(OCc3ccc(Cc4ccc(-c5ccc(F)cc5)s4)cc32)[C@H](O)[C@@H](O)[C@@H]1O
- IC50 [1]: > 100 nM

Structure (SMILES): CCOc1ccc(Cc2ccc3c(c2)[C@]2(OC3)O[C@H](C)[C@@H](O)[C@H](O)[C@H]2O)cc1
- IC50 [1]: > 100 nM

Structure (SMILES): Cc1ccc(Cc2ccc3c(c2)[C@]2(OC3)O[C@H](C)[C@@H](O)[C@H](O)[C@H]2O)s1
- IC50 [1]: > 100 nM

Structure (SMILES): C[C@H]1O[C@]2(OCc3cc(Cl)c(Cc4cc5ccccc5s4)cc32)[C@H](O)[C@@H](O)[C@@H]1O
- IC50 [2]: 2000 nM
- Ratio IC50 (Homo sapiens): 81

Structure (SMILES): CCCOCCc1ccc(Cc2cc3c(cc2Cl)CO[C@]32O[C@H](C)[C@@H](O)[C@H](O)[C@H]2O)s1
- IC50 [2]: 5000 nM
- IC50 [1]: 42.3 nM
- Ratio IC50 (Homo sapiens): 117

Structure (SMILES): COC(=O)c1ccc(Cc2cc3c(cc2Cl)CO[C@]32O[C@H](C)[C@@H](O)[C@H](O)[C@H]2O)s1
- IC50 [2]: 3000 nM
- IC50 [1]: 51.5 nM
- Ratio IC50 (Homo sapiens): 58

Structure (SMILES): C[C@H]1O[C@]2(OCc3ccc(Cc4cc5ccccc5o4)cc32)[C@H](O)[C@@H](O)[C@@H]1O
- IC50 [1]: > 100 nM

Structure (SMILES): Cc1ccc(Cc2ccc3c(c2)[C@]2(OC3)O[C@H](C)[C@@H](O)[C@H](O)[C@H]2O)cc1
- IC50 [1]: > 100 nM

Structure (SMILES): CCc1ccc(Cc2ccc3c(c2)[C@]2(OC3)O[C@H](C)[C@@H](O)[C@H](O)[C@H]2O)s1
- IC50 [1]: > 100 nM

Structure (SMILES): CCOc1ccc(Cc2cc3c(cc2Cl)CO[C@]32O[C@H](C)[C@@H](O)[C@H](O)[C@H]2O)cc1
- IC50 [2]: 500 nM
- IC50 [1]: 8.8 nM
- Ratio IC50 (Homo sapiens): 60

Structure (SMILES): CCc1ccc(Cc2ccc3c(c2)[C@]2(OC3)O[C@H](C)[C@@H](O)[C@H](O)[C@H]2O)cc1
- Ratio IC50 (Homo sapiens): 351

Structure (SMILES): CCOc1ccc(Cc2cc([C@@H]3S[C@H](CO)[C@@H](O)[C@H](O)[C@H]3O)c(OC)cc2C)cc1
- T1/2 [3]: 7 h

Structure (SMILES): CCc1ccc(Cc2ccc3c(c2)[C@]2(OC3)O[C@H](CO)[C@@H](O)[C@H](O)[C@H]2O)cc1.O [TOFOGLIFLOZIN]
- Activity (Mus musculus [4]): 1.3 mL
- Activity (Mus musculus [5]): 56.27 mmol/L
- Activity (Rattus norvegicus [6]): 43.67 mmol/L
- Activity (Rattus norvegicus [7]): 26.5 mL
- Activity (Mus musculus [8]): 48.85 mg
- Activity (Rattus norvegicus [9]): 73.68 mg

Structure (SMILES): COc1ccc(Cc2ccc3c(c2)[C@]2(OC3)O[C@H](C)[C@@H](O)[C@H](O)[C@H]2O)cc1
- IC50 [1]: > 100 nM

Structure (SMILES): CCOCCc1ccc(Cc2cc3c(cc2Cl)CO[C@]32O[C@H](C)[C@@H](O)[C@H](O)[C@H]2O)s1
- IC50 [2]: 4800 nM
- IC50 [1]: 67.5 nM
- Ratio IC50 (Homo sapiens): 71

Structure (SMILES): C[C@H]1O[C@]2(OCc3cc(Cl)c(Cc4ccc(C=O)s4)cc32)[C@H](O)[C@@H](O)[C@@H]1O
- IC50 [2]: 3600 nM
- IC50 [1]: 51.3 nM
- Ratio IC50 (Homo sapiens): 70
